Activity calls are given as the source filed them. The calls are words filed in the database; no cut-off is given here.
Key:
NCI-H1975 [1] = assay: Antiproliferative activity against human NCI-H1975 cells incubated for 72 hrs by MTT assay; assay type: functional, cell-based; conditions: NCI-H1975, 72 h
A-431 = assay: Antiproliferative activity against human A431 cells incubated for 72 hrs by MTT assay; assay type: functional, cell-based; conditions: A-431, 72 h
SK-BR-3 = assay: Antiproliferation activity against human SK-BR-3 cells incubated for 72 hrs by MTT assay; assay type: functional, cell-based; conditions: SK-BR-3, 72 h
Procedure, shortened: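 MTT assay. About 0.5–1 × 10⁴ cells/well were pre-incubated 12 h at 37 °C in 5% CO₂, then exposed to a concentration series of compound for 72 h. Formazan was dissolved in DMSO and absorbance read at 490 nm. Three wells per condition, three independent experiments. IC50 is the mean ± SD from the dose-response curves.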

[2] = target: Receptor tyrosine-protein kinase erbB-2 (Homo sapiens, UniProt P04626); assay: Inhibition of HER2 (unknown origin) by mobility shift assay
Procedure, shortened: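 In vitro kinase activity was measured by mobility shift assay, run by a contract provider.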

Histone deacetylase 1 = Histone deacetylase 1 (Homo sapiens, UniProt Q13547); assay: Inhibition of HDAC1 (unknown origin)
[3] = target: Epidermal growth factor receptor (Homo sapiens, UniProt P00533, L858R/T790M); assay: Inhibition of EGFR L858R/T790M (unknown origin) by mobility shift assay
[4] = target: T1, Epidermal growth factor receptor (Homo sapiens, UniProt P00533); assay: Inhibition of EGFR (unknown origin) by mobility shift assay
[5] = Antiproliferative activity against human NCI-H820 cells incubated for 72 hrs by MTT assay; assay type: functional, cell-based; conditions: NCI-H820, 72 h
[6] = target: T2, Histone deacetylase (Homo sapiens) (UniProt Q13547+O15379+Q9UBN7+Q92769+Q9UQL6+Q8WUI4+Q9BY41+Q96DB2+P56524+Q9UKV0+Q969S8); assay: Inhibition of HDAC in human NCI-H1975 cells assessed as increase in histone H3 acetylation after 48 hrs by Western blot analysis; assay type: cell-based; conditions: dose 0.5-5 µM
Procedure, shortened: (§1)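 Cells were treated with compound for 48 h and lysed on ice for 30 min in RIPA buffer with protease and phosphatase inhibitors. Lysates were cleared at 14000 g, 4 °C, and protein quantified by BCA. Samples were boiled in loading buffer, run on 10–12% SDS-PAGE and transferred to PVDF. Membranes were blocked 2 h, incubated in primary antibody overnight at 4 °C, then in secondary antibody 2 h at room temperature.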

[7] = target: T1, Epidermal growth factor receptor; assay: Inhibition of EGFR in human NCI-H1975 cells assessed as reduction in EGFR phosphorylation at Tyr-1173 residues after 48 hrs by Western blot analysis; assay type: cell-based; conditions: dose 0.5-5 µM; procedure, shortened: as §1
[8] = target: T1, Epidermal growth factor receptor; assay: Inhibition of EGFR in human NCI-H1975 cells assessed as reduction in EGFR phosphorylation at Tyr-1068 residues after 48 hrs by Western blot analysis; assay type: cell-based; conditions: dose 0.5-5 µM; procedure, shortened: as §1
L02 = assay: cytotoxicity against human HL-7702 cells assessed as reduction of cell viability incubated for 72 hrs by MTT assay; assay type: ADME, cell-based; conditions: L02, 72 h
NCI-H1975 [9] = assay: Antiinvasive activity against human NCI-H1975 cells measured after 72 hrs by crystal violet dye-based transwell assay; assay type: functional, cell-based; conditions: dose 0.5-5 µM
Procedure, shortened: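 NCI-H1975 cells, 1 × 10⁴/well, seeded in serum-free medium in the upper chamber of a transwell insert. The lower chamber held 10% FBS medium with compound at the indicated dilutions, for 72 h. Non-invading cells were swabbed off. Cells on the membrane underside were fixed in 10% buffered formalin for 1 h, stained with crystal violet for 1 h, and imaged in three random fields.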

NCI-H1975 [10] = assay: Induction of apoptosis in human NCI-H1975 cells assessed as early apoptotic cells at 0.5 uM incubated for 48 hrs by propidium iodide and annexin-V FITC staining based flow cytometry (reference value: 6.67 %); assay type: functional
NCI-H1975 [11] = assay: Induction of apoptosis in human NCI-H1975 cells assessed as late apoptotic cells at 0.5 uM incubated for 48 hrs by propidium iodide and annexin-V FITC staining based flow cytometry (Rvb =4.20 %); assay type: functional
NCI-H1975 [12] = assay: Induction of apoptosis in human NCI-H1975 cells assessed as necrotic cells at 0.5 uM incubated for 48 hrs by propidium iodide and annexin-V FITC staining based flow cytometry (Rvb =0.18% ); assay type: functional
NCI-H1975 [13] = assay: Induction of apoptosis in human NCI-H1975 cells assessed as viable cells at 0.5 uM incubated for 48 hrs by propidium iodide and annexin-V FITC staining based flow cytometry (Rvb =88.95% ); assay type: functional; conditions: read-out: Activity
NCI-H1975 [14] = assay: Induction of apoptosis in human NCI-H1975 cells assessed as early apoptotic cells at 2.5 uM incubated for 48 hrs by propidium iodide and annexin-V FITC staining based flow cytometry (reference value: 6.67 %); assay type: functional
NCI-H1975 [15] = assay: Induction of apoptosis in human NCI-H1975 cells assessed as late apoptotic cells at 2.5 uM incubated for 48 hrs by propidium iodide and annexin-V FITC staining based flow cytometry (Rvb =4.20 %); assay type: functional
NCI-H1975 [16] = assay: Induction of apoptosis in human NCI-H1975 cells assessed as necrotic cells at 2.5 uM incubated for 48 hrs by propidium iodide and annexin-V FITC staining based flow cytometry (Rvb =0.18% ); assay type: functional
NCI-H1975 [17] = assay: Induction of apoptosis in human NCI-H1975 cells assessed as viable cells at 2.5 uM incubated for 48 hrs by propidium iodide and annexin-V FITC staining based flow cytometry (Rvb =88.95% ); assay type: functional; conditions: read-out: Activity
NCI-H1975 [18] = assay: Induction of apoptosis in human NCI-H1975 cells assessed as early apoptotic cells at 5 uM incubated for 48 hrs by propidium iodide and annexin-V FITC staining based flow cytometry (reference value: 6.67 %); assay type: functional
NCI-H1975 [19] = assay: Induction of apoptosis in human NCI-H1975 cells assessed as late apoptotic cells at 5 uM incubated for 48 hrs by propidium iodide and annexin-V FITC staining based flow cytometry (Rvb =4.20 %); assay type: functional
NCI-H1975 [20] = assay: Induction of apoptosis in human NCI-H1975 cells assessed as viable cells at 5 uM incubated for 48 hrs by propidium iodide and annexin-V FITC staining based flow cytometry (Rvb =88.95% ); assay type: functional; conditions: read-out: Activity
[21] = target: T1, Epidermal growth factor receptor; assay: Inhibition of EGFR in human A431 cells assessed as reduction in EGFR phosphorylation at Tyr-1068 residues at 0.5 to 5 uM after 48 hrs by Western blot analysis; assay type: cell-based; conditions: A-431, dose 0.5-5 µM; procedure, shortened: as §1
[22] = target: T1, Epidermal growth factor receptor; assay: Inhibition of EGFR in human A431 cells assessed as reduction in EGFR phosphorylation at Tyr-1173 residues at 0.5 to 5 uM after 48 hrs by Western blot analysis; assay type: cell-based; conditions: A-431, dose 0.5-5 µM; procedure, shortened: as §1
[23] = target: T2, Histone deacetylase (Homo sapiens); assay: Inhibition of HDAC in human A431 cells assessed as increase in histone H3 acetylation at 0.5 to 5 uM after 48 hrs by Western blot analysis; assay type: cell-based; conditions: A-431, dose 0.5-5 µM; procedure, shortened: as §1
NCI-H1975 [24] = assay: Induction of apoptosis in human NCI-H1975 cells assessed as increase in cleaved-caspase 8 level at 0.5 to 5 uM after 48 hrs by Western blot analysis; assay type: functional, cell-based; conditions: dose 0.5-5 µM; procedure, shortened: as §1
NCI-H1975 [25] = assay: Induction of apoptosis in human NCI-H1975 cells assessed as increase in cleaved-caspase 3 level at 0.5 to 5 uM after 48 hrs by Western blot analysis; assay type: functional, cell-based; conditions: dose 0.5-5 µM; procedure, shortened: as §1
NCI-H1975 [26] = assay: Induction of apoptosis in human NCI-H1975 cells assessed as increase in cleaved-caspase 7 level at 0.5 to 5 uM after 48 hrs by Western blot analysis; assay type: functional, cell-based; conditions: dose 0.5-5 µM; procedure, shortened: as §1

T1 sequence (P00533 whole entry): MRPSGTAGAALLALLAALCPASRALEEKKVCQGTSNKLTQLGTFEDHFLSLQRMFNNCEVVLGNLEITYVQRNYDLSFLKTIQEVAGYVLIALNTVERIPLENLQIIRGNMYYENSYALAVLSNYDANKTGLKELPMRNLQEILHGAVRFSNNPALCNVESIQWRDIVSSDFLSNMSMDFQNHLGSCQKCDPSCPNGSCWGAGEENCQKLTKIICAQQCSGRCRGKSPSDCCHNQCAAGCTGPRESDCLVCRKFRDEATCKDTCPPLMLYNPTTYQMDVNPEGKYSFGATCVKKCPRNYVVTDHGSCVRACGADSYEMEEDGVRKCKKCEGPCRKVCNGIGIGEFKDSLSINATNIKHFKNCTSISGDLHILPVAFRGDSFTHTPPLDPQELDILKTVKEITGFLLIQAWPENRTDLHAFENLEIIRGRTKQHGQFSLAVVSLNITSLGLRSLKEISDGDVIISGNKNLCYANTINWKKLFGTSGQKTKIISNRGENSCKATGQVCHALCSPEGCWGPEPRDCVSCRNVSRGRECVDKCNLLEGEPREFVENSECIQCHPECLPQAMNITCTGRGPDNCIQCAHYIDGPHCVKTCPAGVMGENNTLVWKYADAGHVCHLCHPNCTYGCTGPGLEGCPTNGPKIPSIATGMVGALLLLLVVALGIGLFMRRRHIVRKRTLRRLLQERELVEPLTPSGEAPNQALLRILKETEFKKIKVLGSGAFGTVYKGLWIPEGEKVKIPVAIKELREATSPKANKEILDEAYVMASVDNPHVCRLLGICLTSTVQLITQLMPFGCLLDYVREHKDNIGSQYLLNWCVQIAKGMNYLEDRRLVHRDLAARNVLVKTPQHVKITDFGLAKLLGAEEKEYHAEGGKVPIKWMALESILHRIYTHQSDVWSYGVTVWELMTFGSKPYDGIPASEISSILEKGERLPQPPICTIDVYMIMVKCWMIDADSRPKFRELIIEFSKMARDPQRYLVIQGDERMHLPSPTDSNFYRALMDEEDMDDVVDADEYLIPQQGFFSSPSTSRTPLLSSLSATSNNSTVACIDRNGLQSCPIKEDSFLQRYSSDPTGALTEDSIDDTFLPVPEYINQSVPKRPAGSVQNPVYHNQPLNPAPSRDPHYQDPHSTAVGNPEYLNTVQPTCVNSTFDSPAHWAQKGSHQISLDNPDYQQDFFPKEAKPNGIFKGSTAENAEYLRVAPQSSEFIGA
Sequence of Receptor tyrosine-protein kinase erbB-2 (P04626 whole entry): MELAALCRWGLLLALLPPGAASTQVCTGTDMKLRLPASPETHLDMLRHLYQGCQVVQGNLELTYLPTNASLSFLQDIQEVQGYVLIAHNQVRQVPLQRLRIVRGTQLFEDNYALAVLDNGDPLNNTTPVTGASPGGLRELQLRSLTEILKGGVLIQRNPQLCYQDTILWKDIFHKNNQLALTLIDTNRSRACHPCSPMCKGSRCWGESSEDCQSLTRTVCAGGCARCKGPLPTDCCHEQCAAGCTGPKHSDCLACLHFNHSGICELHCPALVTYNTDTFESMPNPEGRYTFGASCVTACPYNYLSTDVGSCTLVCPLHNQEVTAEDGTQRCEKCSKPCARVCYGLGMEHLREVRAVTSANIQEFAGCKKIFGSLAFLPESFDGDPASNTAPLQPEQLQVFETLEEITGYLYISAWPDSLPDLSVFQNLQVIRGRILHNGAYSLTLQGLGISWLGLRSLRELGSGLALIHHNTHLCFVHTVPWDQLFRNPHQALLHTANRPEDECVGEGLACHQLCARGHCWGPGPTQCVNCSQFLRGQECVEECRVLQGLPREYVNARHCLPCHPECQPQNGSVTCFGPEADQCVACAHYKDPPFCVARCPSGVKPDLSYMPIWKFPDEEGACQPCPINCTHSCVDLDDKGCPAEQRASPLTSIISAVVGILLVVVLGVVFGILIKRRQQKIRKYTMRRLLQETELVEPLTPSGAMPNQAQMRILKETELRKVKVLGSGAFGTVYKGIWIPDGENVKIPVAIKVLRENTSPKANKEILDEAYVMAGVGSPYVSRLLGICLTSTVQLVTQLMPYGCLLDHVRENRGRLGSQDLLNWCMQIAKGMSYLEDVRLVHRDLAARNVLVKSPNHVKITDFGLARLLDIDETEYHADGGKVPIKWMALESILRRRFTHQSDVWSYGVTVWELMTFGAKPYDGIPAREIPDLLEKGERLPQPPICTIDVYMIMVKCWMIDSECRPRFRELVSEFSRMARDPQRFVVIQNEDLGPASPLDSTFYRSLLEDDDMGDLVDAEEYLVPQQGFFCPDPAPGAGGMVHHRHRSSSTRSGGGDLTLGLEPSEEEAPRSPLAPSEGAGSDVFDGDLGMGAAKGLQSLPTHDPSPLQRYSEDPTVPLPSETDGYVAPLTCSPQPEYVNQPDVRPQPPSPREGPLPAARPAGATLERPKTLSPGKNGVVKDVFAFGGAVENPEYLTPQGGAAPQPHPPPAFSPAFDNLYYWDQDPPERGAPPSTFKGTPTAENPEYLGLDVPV
Sequence of Histone deacetylase 1 (Q13547 whole entry): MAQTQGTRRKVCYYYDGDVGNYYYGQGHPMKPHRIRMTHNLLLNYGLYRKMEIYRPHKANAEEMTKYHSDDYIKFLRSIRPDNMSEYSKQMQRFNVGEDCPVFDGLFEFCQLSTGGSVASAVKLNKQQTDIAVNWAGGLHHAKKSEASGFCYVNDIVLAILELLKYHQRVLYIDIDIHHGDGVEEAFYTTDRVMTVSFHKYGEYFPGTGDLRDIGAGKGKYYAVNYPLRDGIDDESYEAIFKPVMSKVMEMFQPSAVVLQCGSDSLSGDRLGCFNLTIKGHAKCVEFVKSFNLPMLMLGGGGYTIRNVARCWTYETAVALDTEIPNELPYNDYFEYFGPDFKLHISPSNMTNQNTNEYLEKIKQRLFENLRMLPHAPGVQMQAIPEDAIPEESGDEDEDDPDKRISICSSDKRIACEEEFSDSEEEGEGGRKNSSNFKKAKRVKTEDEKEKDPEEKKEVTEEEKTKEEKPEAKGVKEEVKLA
Sequence of Epidermal growth factor receptor (Homo sapiens, UniProt P00533, L858R/T790M) (P00533 25-1210 T790M/L858R limits assumed): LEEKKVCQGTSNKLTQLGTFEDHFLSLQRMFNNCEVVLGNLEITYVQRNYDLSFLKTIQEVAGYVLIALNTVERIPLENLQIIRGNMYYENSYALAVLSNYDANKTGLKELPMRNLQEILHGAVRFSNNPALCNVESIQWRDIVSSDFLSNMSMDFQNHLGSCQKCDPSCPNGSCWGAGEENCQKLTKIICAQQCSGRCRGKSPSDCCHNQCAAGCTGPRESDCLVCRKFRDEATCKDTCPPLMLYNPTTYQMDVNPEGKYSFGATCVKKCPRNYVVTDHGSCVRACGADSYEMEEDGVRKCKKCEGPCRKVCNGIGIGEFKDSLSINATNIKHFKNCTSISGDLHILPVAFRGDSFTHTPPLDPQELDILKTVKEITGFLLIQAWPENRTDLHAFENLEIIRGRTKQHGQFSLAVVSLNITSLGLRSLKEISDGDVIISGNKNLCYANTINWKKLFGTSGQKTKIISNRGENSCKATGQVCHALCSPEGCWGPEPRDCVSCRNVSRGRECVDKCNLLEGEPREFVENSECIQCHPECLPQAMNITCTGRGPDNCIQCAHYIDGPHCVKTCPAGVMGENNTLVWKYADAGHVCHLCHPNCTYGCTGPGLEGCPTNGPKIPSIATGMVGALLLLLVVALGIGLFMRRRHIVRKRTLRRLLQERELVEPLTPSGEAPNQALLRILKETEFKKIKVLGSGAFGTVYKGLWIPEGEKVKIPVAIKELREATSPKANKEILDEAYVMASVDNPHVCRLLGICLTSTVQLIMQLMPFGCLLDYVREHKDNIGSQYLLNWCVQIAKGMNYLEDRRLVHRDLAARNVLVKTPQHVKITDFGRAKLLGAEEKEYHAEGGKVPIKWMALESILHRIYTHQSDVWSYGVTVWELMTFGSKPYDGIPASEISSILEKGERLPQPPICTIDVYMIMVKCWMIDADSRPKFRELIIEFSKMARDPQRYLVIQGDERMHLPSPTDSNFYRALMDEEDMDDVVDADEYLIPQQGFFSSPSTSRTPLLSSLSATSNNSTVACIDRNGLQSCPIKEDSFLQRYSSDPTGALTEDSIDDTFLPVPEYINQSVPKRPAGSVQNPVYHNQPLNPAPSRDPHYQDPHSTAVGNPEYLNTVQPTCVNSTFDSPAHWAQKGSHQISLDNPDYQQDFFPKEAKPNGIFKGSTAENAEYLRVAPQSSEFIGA

IC50 (NCI-H1975 [1]): 1.82 µM | IC50 (A-431): 20.7 µM | IC50 (SK-BR-3): 30.8 µM | IC50 [2]: 0.0057 µM | IC50 (Histone deacetylase 1): 0.075 µM | IC50 [3]: 0.0015 µM | IC50 [4]: 0.00035 µM | inhibition [6]: Dose-dependent effect | inhibition [7]: Dose-dependent effect | inhibition [8]: Dose-dependent effect | inhibition [21]: Active | inhibition [22]: Active | inhibition [23]: Active
SMILES: C=CC(=O)Nc1cc2c(Nc3ccc(F)c(Cl)c3)ncnc2cc1OCc1cn(CCCC(=O)NO)nn1
IC50 [5]: 1.75 µM | IC50 (L02): > 25 µM | Activity (NCI-H1975 [9]): Dose-dependent effect | Activity (NCI-H1975 [10]): 24.28% | Activity (NCI-H1975 [11]): 13.07% | Activity (NCI-H1975 [12]): 0.08% | viability at 0.5 µM (NCI-H1975 [13]): 62.6% | Activity (NCI-H1975 [14]): 31.38% | Activity (NCI-H1975 [15]): 14.3% | Activity (NCI-H1975 [16]): 0.36% | viability at 2.5 µM (NCI-H1975 [17]): 54% | Activity (NCI-H1975 [18]): 35.22% | Activity (NCI-H1975 [19]): 18.07% | viability at 5 µM (NCI-H1975 [20]): 46.1% | Activity (NCI-H1975 [24]): Active | Activity (NCI-H1975 [25]): Active | Activity (NCI-H1975 [26]): Active

Reference: ChEMBL document CHEMBL4732162, “Design, synthesis and evaluation of novel ErbB/HDAC multitargeted inhibitors with selectivity in EGFR mutant cell lines” (Eur J Med Chem, 2021)
